Source: PubChem BioAssay
A selection: hits, their analogues and other compounds. The true share with any hit is near 3.8%.
KCNK9 block – blocks the human KCNK9 two-pore domain potassium channel | HEK293 KCNK9, FluxOR thallium flux fluorescence; active compounds read low | B-score at 10 µM | 310,000 compounds, 1.2% hits;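 active = ratio B-score over 3 SD below the library mean, with starting fluorescence within 5 SD of its mean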;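 note: negative B-score means less thallium flux so channel inhibition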
KCNK3 block – human KCNK3 channel inhibition, primary screen; O14649; CHO-KCNK3 thallium flux, FluxOR fluorescence; active compounds read low; B-score at 10 µM; 340,000 compounds, 0.84% hits;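 active = B-score under library mean minus 4 SD, starting fluorescence ratio at most library mean plus 5 SD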;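 note: more negative B-score means stronger inhibition of thallium flux through KCNK3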
Target sequence (O14649 whole entry, looked up): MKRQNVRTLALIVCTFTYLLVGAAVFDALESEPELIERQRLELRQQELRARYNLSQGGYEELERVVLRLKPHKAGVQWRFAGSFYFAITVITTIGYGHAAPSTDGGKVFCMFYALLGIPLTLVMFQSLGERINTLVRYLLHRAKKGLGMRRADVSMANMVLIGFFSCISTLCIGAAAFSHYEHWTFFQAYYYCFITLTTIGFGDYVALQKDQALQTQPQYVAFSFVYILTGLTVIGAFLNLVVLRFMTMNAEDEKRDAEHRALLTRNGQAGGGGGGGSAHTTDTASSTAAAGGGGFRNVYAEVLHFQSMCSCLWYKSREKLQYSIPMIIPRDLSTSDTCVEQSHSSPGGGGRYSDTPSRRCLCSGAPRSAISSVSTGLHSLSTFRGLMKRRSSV
KCNQ1 inh – inhibitors of human KCNQ1 potassium channel | B-score at 10 µM | 310,000 compounds, 1.3% hits | CHO-K1 KCNQ1, FluxOR thallium flux fluorescence; active compounds read high | P51787;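 active = compounds whose thallium flux B-score, printed positive for inhibition, exceeds three library SD while starting fluorescence stays within three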;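 note: channel opened by potassium depolarization with thallium stimulus after 20 min compound exposure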
hERG rescue – compounds protecting human hERG from proarrhythmic drug block; CHO-hERG, FluxOR thallium flux, dofetilide IC70 present; Q12809; activation (rescue from dofetilide block), less the hit threshold, % at 10 µM; AID 1511; 310,000 compounds, 0.51% hits;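 active = activation above the mean of controls blocked by dofetilide plus 5 SD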;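 note: thallium influx through hERG after potassium depolarization seen as dye fluorescence rise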
KCNQ1 act – human KCNQ1 channel potentiation or activation; P51787; CHO-K1 KCNQ1, thallium flux FluxOR fluorescence; active compounds read high; B-score at 10 µM; 310,000 compounds, 0.35% hits; AID 2648;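 active = fluorescence ratio B-score, a plate-corrected score, at least three library SD, with initial intensity B-score within 5 SD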
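assay system = CHO-K1 cells stably expressing KCNQ1 | medium = assay buffer, equal DMSO in all wells | timing = 37 °C overnight plating, 90-min dark dye load, 20-min compound pretreatment | measured by = kinetic FluxOR thallium fluorescence, 10-s 1-Hz baseline, 110-s post-stimulus read | measure = fluorescence change relative to baseline, converted to B score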
Kir21 block – Kir2.1 (mouse) channel inhibition; HEK293-Kir2.1, FluxOR thallium flux fluorescence; active compounds read low; B-score at 10 µM; 310,000 compounds, 0.85% hits; AID 1672;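 active = fluorescence ratio B-score at or below minus 3 SD of library scores, with starting-brightness B-score within 2 SD, cut at about -4.2 in these data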;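 note: channel flux triggered by added potassium and thallium sulfate stimulus; B-score of peak minus minimum fluorescence over baseline after thallium stimulus; more negative B-score means stronger Kir2.1 block with less thallium influx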
Numbers stand for hits; n = inactive; x = no result shown.

SMILES | KCNK9 block | KCNK3 block | KCNQ1 inh | hERG rescue | KCNQ1 act | Kir21 block
Cc1cccc(OCC(=O)N2CCN(C(=O)COc3ccc(Cl)cc3)CC2)c1 | n | n | n | n | n | n
CCCCN(CCCC)CC(O)CN(c1cc([N+](=O)[O-])ccc1OC)S(=O)(=O)c1ccccc1 (configuration not stated) | n | n | n | n | n | n
Cc1nc(N2CCN(c3ccccn3)CC2)c2c(C)c(C(=O)Nc3ccc(F)cc3Cl)sc2n1 | n | n | n | n | n | n
CCC(C)N(C(=O)c1csnn1)C(C(=O)NC1CCCC1)c1ccccc1F (configuration not stated) | n | n | n | n | n | n
COc1ccc(COc2cc(-c3cccc(OC)c3)nc3ccc(NC(=O)c4cccnc4)cc23)cc1 | n | n | 6 | n | n | n
CC(C)NC(=O)c1ccc(CSCc2ccccc2Cl)o1 | n | n | n | n | n | n
O=C(O)CN1C(=O)C(=O)N(Cc2ccc(C(F)(F)F)cc2)C1=O | n | n | n | 5.4 | n | n
CCCOC(=O)c1ccc(NC(=O)Cc2cccs2)cc1 | n | n | n | n | n | n
CN(Cc1ccccc1)c1ccc2nnc(-c3ccccc3)n2n1 | n | n | n | n | n | -5.2
CSc1nnc(N2C(=O)C(O)=C(C(=O)c3ccco3)C2c2ccc(F)cc2)s1 (configuration not stated) | n | n | 10 | n | n | n
CC(C)NC(=O)C1CCCN(c2nnc(-n3cccc3)s2)C1 (configuration not stated) | n | n | n | n | n | n
COc1ccc(NS(=O)(=O)c2cc(NC(=O)c3nc4nc(C)cc(C)n4n3)ccc2C)cc1 | n | n | n | n | n | n
CC/C(=N\NC(N)=O)c1ccc(OC(F)F)cc1 | n | n | n | n | n | n
O=S(=O)(CS(=O)(=O)c1ccccc1)c1ccccc1 | x | n | x | x | x | x
O=C(COC(=O)c1ccc2c(c1)OCO2)Nc1nc(-c2ccccc2)cs1 | n | n | n | n | n | n
CCn1c(=O)c(C(=O)Nc2ccc(C)cc2C)c(O)c2ccccc21 | n | n | n | n | n | n
Fc1ccc(C(CCNCc2ccccn2)c2ccc(Cl)cc2)cc1 (configuration not stated) | n | n | n | n | n | -6.44
COc1ccc(N2CCN(C(=O)COC(=O)CCc3ccccc3OC)CC2)cc1 | n | n | n | n | n | n
Cc1ccccc1C(=O)c1cccn1CC(=O)NC(C)c1ccccc1 (configuration not stated) | n | n | n | n | n | -4.4
O=C(/C=C/c1cccc(Br)c1)c1ccc2c(c1)OCO2 | -7.8 | n | n | n | n | n
Oc1ccc(CNc2ccccc2F)c2cccnc12 | n | n | 7 | n | n | n
O=C1CSC(c2ccccc2[N+](=O)[O-])N1c1ccccc1 (configuration not stated) | n | n | n | n | n | -4.45
Cc1ccc2oc(-c3cccc(NC(=S)NC(=O)c4cccs4)c3)nc2c1 | n | n | n | n | n | n
CCOC(=O)COc1ccc2ccccc2c1/C=C/[N+](=O)[O-] | n | n | n | n | n | n
COc1ccc(C)cc1NC(=O)C(OC(=O)CNC(=O)c1cccc(F)c1)c1ccccc1 (configuration not stated) | n | n | n | n | n | n
SMILES | KCNK9 block | KCNK3 block | KCNQ1 inh | hERG rescue | KCNQ1 act | Kir21 block
CC1CCN(CCCNC(=O)c2ccc(Cn3c(=S)[nH]c4ccc(Br)cc4c3=O)cc2)CC1 | n | x | 8 | n | n | n
CCOc1cc(C)c(Cl)cc1S(=O)(=O)NCc1ccc2c(c1)OCO2 | n | n | n | n | n | -6.6
O=C(NCc1ccccc1)c1onc(CSc2ccc(F)cc2)c1C(=O)NCCCN1CCOCC1 | n | n | n | n | 14 | n
CC1(C)CC(=O)C=C(NC2CCCC(O)C2)C1 (configuration not stated) | n | n | n | n | n | n
O=C(NC(=S)Nc1ccc(N2CCCCC2)cc1)c1ccco1 | n | n | n | 5.6 | 9 | n
CCCCN(C)C(=O)CCCc1c[nH]c2ccccc12 | -7.8 | n | n | n | n | n
COc1ccc(NC(=O)C(=O)N2N=C(C(C)C)CC2(O)C(F)(F)F)cc1 (configuration not stated) | n | n | 6 | n | n | n
O=C(COC(=O)c1ccc(O)cc1O)NC(=O)NCc1ccccc1 | x | n | x | x | x | x
CC(=O)OCCNc1cc(N2CCN(C)CC2)c2noc3c2c1C(=O)c1ccccc1-3 | x | n | x | x | x | x
Cc1ccn2c(/C=N/OCc3ccc(F)cc3)c(-c3ccc(Cl)cc3)nc2c1 | -7.4 | n | n | n | n | n
CCc1ccc(-c2ccc(SCC(=O)NCC3CCCO3)nn2)cc1 (configuration not stated) | n | n | n | n | n | n
